# HCV NS3 hel inh – inhibitors of Hepatitis C virus NS3 helicase; NS3 helicase DNA unwinding, Cy5 molecular beacon fluorescence; inhibition, % at 10.9 µM; 290,000 tested, 0.56% active; AID 1800;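 active means inhibition above the mean of all tested compounds plus 3 SD, set per campaign, cut at about 35% in these data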;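 further: 0% = DMSO wells and 100% = thioflavine S control wells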
#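 Measured by: Cy5 fluorescence, 0 and 60 min reads / Assay system: NS3 helicase fragment of HCV / Control set: low DMSO, high thioflavine S at 110 µM / Times: 1 h reaction at 25 °C, ATP-initiated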
# core dimer inh – HCV core protein dimerization inhibition. 300,000 tested, 0.33% active. inhibition, % at 5 µM. AID 1899. TR-FRET GST/Flag-core106 dimerization, 1536-well;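 active means inhibition above the mean of all tested compounds plus 3 SD, set per screening campaign, cut at about 45% in these data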
#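 Material: GST/Flag-tagged HCV core106 proteins. Incubation: 4 h, 22.5 °C incubation. Read-out basis: inhibition (%) from 671 over 617 nm ratio. Measured by: TR-FRET, excitation 340 nm, emission 617 and 671 nm.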
# GRK2 aptamer HTS – blocks RNA aptamer binding to human GRK2. P25098. bead flow cytometry, FAM-aptamer displacement from GRK2. inhibition of aptamer binding, % at 10 µM. 330,000 tested, 0.59% active;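 active means inhibition of aptamer binding above 40%, roughly 3 SD of noise, on plates passing a quality check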;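 further: median bead fluorescence of bound FAM aptamer so fluorescent compounds give negative values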
# FID counter – fluorescent intercalator displacement, NS3 helicase counter-screen; AID 1845; DNA fluorescent intercalator displacement, fluorescence; 290,000 tested, 0.17% active; inhibition, % at 7.9 µM; in the data active means inhibition above about 37%;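 further: 0% = vehicle and 100% = reference compound; higher means more ethidium bromide displaced from hairpin DNA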
# DAGLB inhibitor – diacylglycerol lipase beta (human) inhibition; HEK293T DAGLB membrane lysate, EnzChek fluorogenic substrate; inhibition, % at 5.17 µM; 340,000 tested, 0.059% active; Q8NCG7; in the data active means inhibition above about 34%;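 further: 0% = enzyme with vehicle and 100% = wells lacking enzyme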
# GPR7 antag – blocks human GPR7 receptor signaling | GPR7-expressing cells, fluorescence antagonist assay | 290,000 tested, 1.1% active | inhibition, % at 4.4 µM | P48145; in the data active means inhibition above about 16%, passing the limit was not always enough;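 further: cells stimulated with the agonist NPW; 0% = agonist with vehicle and 100% = vehicle without agonist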
# Target sequence (P48145 whole entry, looked up): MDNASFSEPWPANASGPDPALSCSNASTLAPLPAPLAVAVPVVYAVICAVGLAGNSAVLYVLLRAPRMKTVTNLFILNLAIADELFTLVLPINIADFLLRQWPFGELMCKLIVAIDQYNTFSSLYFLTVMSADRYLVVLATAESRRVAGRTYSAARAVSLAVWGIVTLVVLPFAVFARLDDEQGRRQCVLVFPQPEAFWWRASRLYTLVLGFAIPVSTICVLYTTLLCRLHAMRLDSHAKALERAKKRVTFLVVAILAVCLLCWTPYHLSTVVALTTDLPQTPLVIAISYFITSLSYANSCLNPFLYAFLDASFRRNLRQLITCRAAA
# GPR7 antag cf – human GPR7 antagonism, confirmation assay. GPR7-expressing cells, calcium fluorescence antagonist mode. shares compounds with GPR7 antag. 2,400 tested, 52% active. AID 1952. inhibition, % at 4.4 µM; in the data active means inhibition above about 24%;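 further: stimulated with the GPR7 agonist NPW; 0% = agonist plus vehicle and 100% = vehicle alone without agonist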
# MCHR1 antag – counter-screen for GPR7 antagonists: antagonists of human MCHR1; shares compounds with GPR7 antag; MCHR1-expressing cells, fluorescence antagonist assay; inhibition, % at 4.4 µM; 2,400 tested, 62% active; in the data active means inhibition above about 22%;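 further: 0% = vehicle with agonist and 100% = vehicle without agonist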
# The depositor's hits bear a star; / = no result shown. An excerpt weighted towards active compounds, which were near 2.2% of everything screened.
SMILES,HCV NS3 hel inh,core dimer inh,GRK2 aptamer HTS,FID counter,DAGLB inhibitor,GPR7 antag,GPR7 antag cf,MCHR1 antag
CC(=O)c1c(O)cc(=O)n(-c2ccccc2)c1-c1ccc(Cl)cc1,2.8,-2.6,1.0,6.3,0.5,-2.5,/,/
CCCc1cc(=O)oc2cc(OCC(=O)N3CCC(C(N)=O)CC3)ccc12,29.5,0.1,0.0,-5.6,0.2,22.6*,10.5,0.5
Cc1ccc(C)c(N2CCN(CCCNC(=O)Cn3cccc3C(=O)c3ccccc3C)CC2)c1,-33.8,-5.7,0.0,37.9*,1.0,28.4*,35.5*,65.1*
CC(C)CC(=O)NC(Nc1ccc([N+](=O)[O-])cc1)C(Cl)(Cl)Cl (centres undefined),-4.8,-9.2,2.0,9.4,0.8,25.6*,13.7,45.4*
CCCc1cc(C(=O)N2CCN(c3ccc(C(F)(F)F)cn3)CC2)sc1C,-8.4,11.7,0.0,-31.5,-9.1,-6.7,/,/
O=C(CCC(=O)N1CCSc2ccccc21)Nc1ccc(F)cc1,19.2,-2.1,0.0,-24.0,2.1,31.6*,-2.2,5.5
COc1ccc(CNC(=O)CS(=O)(=O)Cc2nc(-c3ccc(OC)cc3)oc2C)cc1,12.4,-13.8,1.0,-43.6,1.2,2.5,/,/
O=C(Nc1cccc(CNCCc2c[nH]c3ccccc23)c1)c1ccccc1Cl,-74.2,8.4,0.0,10.9,3.0,46.5*,54.4*,51.2*
Cc1ccc(OCC(=O)Nc2ccc3c(c2)C(=O)NC3=O)cc1,1.0,-8.8,2.0,-4.5,0.8,27.9*,40.0*,34.6*
COc1ccc(N2CCN(c3oc(COc4ccc(Cl)cc4Cl)nc3C#N)CC2)cc1,-6.4,10.5,0.0,-4.7,1.4,40.7*,53.8*,34.9*
Cc1c(/C=N/NC(=O)c2ccccc2O)c2ccccn2c1C(=O)c1ccc(F)cc1,0.6,26.3,0.0,-3.9,3.4,-8.2,/,/
Cn1cnnc1SCC(=O)NNC(=O)c1ccc([N+](=O)[O-])cc1,/,/,0.0,/,1.6,/,/,/
Cc1ccc(C(=O)N2CCN(c3ccc(NC(=O)c4ccc5c(c4)OCCO5)cc3)CC2)cc1,-12.0,-3.7,5.0,-51.9,2.8,32.4*,32.8*,65.5*
COc1ccc(CCN(C)C(=O)CN2C(=O)NC3(CCCc4ccccc43)C2=O)cc1OC (centres undefined),/,-7.3,2.0,/,-1.5,/,/,/
O=C1CC(Nc2ccccc2)C(=O)N1c1ccc(N2CCOCC2)cc1 (centres undefined),3.2,5.0,2.0,-4.2,1.1,-10.8,/,/
O=C(c1ccccc1F)N(NC(=O)C(O)(c1ccccc1)c1ccccc1)c1ccccc1,-8.5,9.8,1.0,-3.4,-2.1,34.9*,36.5*,31.1*
O=C1CCCCCN1Sc1ccccc1,-6.6,1.8,0.0,-4.0,-3.8,25.5*,32.1*,88.2*
O=C(Nc1nnc(Cc2ccccc2)s1)c1cccs1,-3.1,3.6,6.0,4.9,2.5,-12.1,/,/
Clc1ccc(CN2C3=NCCCN3c3ccccc32)cc1Cl,-28.2,-1.5,0.0,14.9,3.9,24.0*,26.1*,27.4*
COC(=O)C1=C(C)N=C2SC(C#N)=C(N)N2C1c1cc(OC)c(OC)c(OC)c1 (centres undefined),-2.2,-2.9,0.0,-3.0,0.0,27.9*,-4.0,-5.4
Cc1ccc(CN2C(=O)CSC2c2ccccc2F)cc1 (centres undefined),-12.6,-1.1,2.0,-30.4,-5.2,-5.0,/,/
CN(C)Cc1cc(OCc2ccccc2)cc(CN(C)C)c1O,/,/,/,/,-1.8,/,/,/
COc1ccc(NC(=O)c2ccccc2F)cc1Cl,-3.1,-1.6,0.0,-1.8,-4.7,7.2,/,/
CC(NC(=O)CN(c1cccc(C(F)(F)F)c1)S(C)(=O)=O)c1ccccc1 (centres undefined),-1.7,1.6,0.0,-9.7,-2.2,-2.3,/,/

# Source: PubChem (several laboratories)
